Test results taken from publication PMC8891099 (Clinical Pharmacokinetics, 2021).
Values after ≈ are worked out from the molar mass of the structure shown.

Legend:
[1] = system: patients with CKD and T2D; assay: Parametric time-to-event exposure-response; format: in vivo; settings: Homo sapiens, read-out: EC50 (half-maximal drug effect concentration)
In short: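 Parametric time-to-event model (Weibull hazard) for the first composite kidney event, with exposure-response as an Emax function driven by central-compartment concentration. Input was individual concentration-time profiles from post-hoc PK estimates, actual dosing history and covariates; typical PK parameters were used for subjects lacking them. Delay and Hill coefficient were tested. Checked by visual predictive checks with observed dropout.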

[2] = system: patients with CKD and T2D; assay: FIDELIO-DKD phase III study, kidney outcome events; format: in vivo, human; settings: finerenone group, 504 of 2833 patients, median follow-up of 2.6 years
[3] = system: patients with CKD and T2D; settings: corresponding to sustained eGFR decrease ≥ 57%, under finerenone treatment ref 3; cited from earlier work
[4] = Population pharmacokinetic model of finerenone in FIDELIO-DKD; format: in vivo, human
In short: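 Nonlinear mixed-effects model of sparse plasma levels after oral 10 or 20 mg once daily. Sampling was a month-4 trough plus post-dose samples at any time on yearly visits. Structure: two compartments with equal volumes, transit-compartment absorption and first-order elimination, starting from a phase IIb model. Covariate search used single addition and forward inclusion at p 0.01 and backward deletion at p 0.001.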

[5] = covariate parameter, population PK model
[6] = inter-individual variability, population PK model
[7] = population PK model estimate, FIDELIO-DKD patients

CCOc1ncc(C)c2c1[C@H](c1ccc(C#N)cc1OC)C(C(N)=O)=C(C)N2 [finerenone]
EC50 [1]: 0.166 ng/mL (≈ 0.439 nM)
patients with a kidney event contributing to the composite endpoint [2]: 17.8%
reduction of secondary endpoint doubling of serum creatinine [3]: 32%
Effect for Korean subjects on Vc/F [4, 5]: 1.29
Effect of body weight on Vc/F [4, 5]: 0.501
Absorption lag time ([4]; fixed in population PK model): 0.215 (fixed) h
Ratio Vp/F and Vc/F ([4]; fixed in population PK model): 1 (fixed)
Relative bioavailaility ([4]; fixed in population PK model): 1 (fixed)
Covariance CL/F × Vc/F [4, 6]: 0.0442
ω^2 Vc/F [4, 6]: 0.104
dose linearity of pharmacokinetics ([4]; over the investigated dose range (10 and 20 mg once daily)): dose linear
Inter-individual variability of CL/F expressed as CV ([4]; population PK model): ^aShrinkage was 26.6%, variability expressed as CV: 31.8%
Inter-individual variability of Vc/F expressed as CV ([4]; population PK model): ^bShrinkage was 47.8%, variability expressed as CV: 33.0%
CL/F [4, 7]: 29.9 L/h
Q/F [4, 7]: 0.335 L/h
Vc/F [4, 7]: 113 L
Ka ([4]; population PK model estimate, FIDELIO-DKD patients, oral 10 or 20 mg once daily): 22.5 h⁻¹
σ^2 ([4]; residual error, population PK model): 0.313
